Measured values taken from ChEMBL document CHEMBL1154615, “Hydroxamates: relationships between structure and plasma stability” (J Med Chem, 2009).

Tests used:
[1] = Half life in rat at 100 mg/kg, po; type: ADME, organism-based; set-up: dose 100 mg/kg, route oral; conditions: in vivo
[2] = Stability in potassium phosphate buffer at pH 7.4; type: physicochemical
[3] = (§1) Metabolic stability in Sprague-Dawley rat plasma at 10 uM by LC-MS/MS analysis; type: ADME, cell-free; conditions: Sprague-Dawley
Procedure, shortened: (§2)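 Pooled mixed-gender Sprague Dawley lithium-heparin rat plasma, 80 µL per time point in duplicate. Plasma is pre-incubated 5 min at 37 °C, then 30 min with 2 mM PMSF (final) where applied. Compound is added to 10 µM final in 1% DMSO. Quantified by LC-MSMS (MRM or SIM) against an internal standard with a per-compound calibration curve. Result is reported as t1/2.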

[4] = Half life in po dosed rat; type: ADME, organism-based; conditions: in vivo
[5] = tested on: Plasma; test: (§3) Metabolic stability in Sprague-Dawley rat plasma at 10 uM by LC-MS/MS analysis in presence of esterase inhibitor PMSF; type: ADME, cell-free; conditions: 10 µM; procedure, shortened: as §2
[6] = Stability in phosphate buffer saline at pH 7.4; type: physicochemical
[7] = species: Homo sapiens; test: Metabolic stability in human plasma by LC-MS/MS analysis
[8] = as §3; type: ADME, cell-free; conditions: Sprague-Dawley, with PMSF (esterase inhibitor); procedure, shortened: as §2
[9] = tested on: Plasma; test: as §1; type: ADME, cell-free; conditions: 10 µM; procedure, shortened: as §2
[10] = Half life in rat at 100 mg/kg, iv; type: ADME, organism-based; set-up: dose 100 mg/kg, route intravenous; conditions: in vivo

Row | Stability [2] | half-life at 10 µM [3] | Compound | further results
1 |  |  | CC(C)Cc1ccc(/C=C/C(=O)N(C)O)cc1 | half-life [1]: < 0.3 h
2 | Stable | 3 h | O=C(COc1ccccc1)NO | 
3 |  |  | O=C(NO)C1(S(=O)(=O)c2ccc(Oc3ccc(Cl)cc3)cc2)CCNCC1 | half-life [4]: 1.8 h
4 | Stable | 0.8 h | O=C(NO)C(Cc1ccccc1)C(=O)NCc1ccc(F)cc1 (centres undefined) | t1/2 [5]: 15 h; half-life [6]: > 24 h; half-life [7]: > 24 h
5 |  |  | CC(C)Cc1ccc(CCC(=O)N(C)O)cc1 | half-life [1]: < 0.3 h
6 |  |  | CC(C)Cc1ccc(C(=O)N(C)O)cc1 | half-life [1]: 0.3 h
7 |  | 0.05 h | CCOC(=O)[C@H](CCc1ccccc1)N[C@@H](C)C(=O)N1CCC[C@H]1C(=O)O | half-life at 10 µM [8]: > 24 h
8 | Stable | 1.4 h | O=C(CCOc1ccccc1)NO | 
9 | Stable | > 48 h | O=C(NCc1ccc(F)cc1)c1cc2ccccc2n(O)c1=O | 
10 | Stable | 4.1 h | O=C(NO)/C(=C/c1ccccc1)C(=O)NCc1ccc(F)cc1 | half-life [6]: > 24 h; half-life [7]: > 24 h
11 | Stable | 0.5 h | CN(O)C(=O)C(Cc1ccccc1)C(=O)NCc1ccc(F)cc1 (centres undefined) | 
12 |  |  | O=C(NO)C1(S(=O)(=O)c2ccc(Oc3ccc(Cl)cc3)cc2)CCN(C2CC2)CC1 | half-life [4]: 0.74 h
13 |  |  | CC(=O)N1CCC(C(=O)NO)(S(=O)(=O)c2ccc(Oc3ccc(Cl)cc3)cc2)CC1 | half-life [4]: 0.86 h
14 | Stable | > 24 h | O=C(Cc1ccccc1)NO [PHENYLACETOHYDROXAMIC ACID] | 
15 | Stable | 1.3 h | O=C(Cc1ccc(F)cc1)NC(Cc1ccccc1)C(=O)NO (centres undefined) | 
16 | Stable | 4 h | O=C(NO)c1ccc(C#CC2CC2)cc1 | 
17 |  |  | CC(C)Cc1ccc(C(C)C(=O)NO)cc1 (centres undefined) [IBUPROXAM] | half-life [1]: 0.3 h
18 | Stable | 33 h | CC(C(=O)NO)C(=O)NCc1ccc(F)cc1 (centres undefined) | 

Row | Stability [2] | half-life at 10 µM [3] | Compound | further results
19 |  |  | CN1CCC(C(=O)NO)(S(=O)(=O)c2ccc(Oc3ccc(Cl)cc3)cc2)CC1 | half-life [4]: 1.25 h
20 | Stable | 19.9 h | CC(C)(C(=O)NO)C(=O)NCc1ccc(F)cc1 | 
21 | Stable |  | O=C(CCCc1ccccc1)NO [PHENYLBUTYRYLHYDROXAMIC ACID] | t1/2 [9]: 2 h
22 | Stable | < 1 h | CC(C)(C)OC(=O)N[C@H](Cc1ccccc1)C(=O)NO | 
23 |  |  | CC(C)Cc1ccc(C(C)C(=O)N(C)O)cc1 (centres undefined) | half-life [1]: > 0.3 h
24 | Stable | 22.3 h | O=C(NO)C1(C(=O)NCc2ccc(F)cc2)CC1 | 
25 |  | 9.7 h | O=C(CCCCCCC(=O)Nc1ccccc1)NO [VORINOSTAT] | 
26 |  |  | CCN1CCC(C(=O)NO)(S(=O)(=O)c2ccc(Oc3ccc(Cl)cc3)cc2)CC1 | half-life [4]: 1.19 h
27 | Stable | 6.2 h | O=C(/C=C/c1ccccc1)NO | 
28 | Stable | 3 h | CC(Cc1ccccc1)(C(=O)NO)C(=O)NCc1ccc(F)cc1 (centres undefined) | 
29 | Stable | 1.5 h | O=C(CCc1ccccc1)NO | 
30 |  |  | CN(O)C(=O)/C=C/c1ccc2ccccc2c1 | half-life [10]: 6 min
31 |  |  | CC(C)Cc1ccc(CC(=O)N(C)O)cc1 | half-life [1]: < 0.3 h
32 | Stable | 1 h | CC1(C)ON=C(C(Cc2ccccc2)C(=O)NCc2ccc(F)cc2)O1 (centres undefined) | 
33 | Stable | 10.5 h | O=C(CC(=O)NCc1ccc(F)cc1)NO | 
34 | Stable | > 24 h | O=C(NO)c1ccccc1 [BENZOHYDROXAMATE] | 
35 | Stable | 22 h | O=C(NO)/C(=C\c1ccccc1)C(=O)NCc1ccc(F)cc1 | half-life [6]: > 24 h; half-life [7]: > 24 h
